Measured values from ChEMBL document CHEMBL1123492, “Carboxyl-modified amino acids and peptides as protease inhibitors” (J Med Chem, 1986).

Substrate: O=C(CNC(=O)OCc1ccccc1)Oc1ccc([N+](=O)[O-])cc1
Experiment: Michaelis constant against papain
Details: Carica papaya
Method in brief: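 Papain activated 45 min at 25 °C in 50 mM phosphate pH 6.2 with 1 mM EDTA and 0.25 mM cysteine, made fresh daily. N-Cbz-Gly p-nitrophenyl ester hydrolysis at 25 °C read at 340 nm (Δε 6000 M⁻¹ cm⁻¹), corrected for nonenzymic hydrolysis. Compounds in acetonitrile or DMF, final <2.5% v/v. Reversible Ki by Lineweaver–Burk; irreversible Ki and k2 by Kitz–Wilson.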

B1: Papain (Carica papaya), P00784 (protein)
chain: MAMIPSISKLLFVAICLFVYMGLSFGDFSIVGYSQNDLTSTERLIQLFESWMLKHNKIYKNIDEKIYRFEIFKDNLKYIDETNKKNNSYWLGLNVFADMSNDEFKEKYTGSIAGNYTTTELSYEEVLNDGDVNIPEYVDWRQKGAVTPVKNQGSCGSCWAFSAVVTIEGIIKIRTGNLNEYSEQELLDCDRRSYGCNGGYPWSALQLVAQYGIHYRNTYPYEGVQRYCRSREKGPYAAKTDGVRQVQPYNEGALLYSIANQPVSVVLEAAGKDFQLYRGGIFVGPCGNKVDHAVAAVGYGPNYILIKNSWGTGWGENGYIRIKRGTGNSYGVCGLYTSSFYPVKN
Protein B1 has a Km of 10.3 µM.
